Published values of several laboratories.
Nuclear receptor subfamily 4 group A member 2: Nuclear receptor subfamily 4 group A member 2 (Homo sapiens, UniProt P43354)
P2RY14: P2Y purinoceptor 14 (P2RY14, Homo sapiens, UniProt Q15391)
CDPK1: Calcium-dependent protein kinase 1 (CDPK1, Plasmodium falciparum, UniProt P62344)

SMILES	target	assay	system	setting	measurement	result
CCN1CCN(c2cc(N3CCN(CC)CC3)nc(NCCNc3ccnc4cc(Cl)ccc34)n2)CC1	Nuclear receptor subfamily 4 group A member 2	thermal stability, DSF	–	100 µM	ΔTm	-0.12 °C
COC(=O)[C@H](Cc1c[nH]c2ccccc12)NC(=O)COc1ccc(C)cc1	P2RY14	cAMP, antagonist	HEK293	0.1 µM	inhibition	-20%
CN1C(C(=O)Nc2ccccn2)=C(O)c2sc(Cl)cc2S1(=O)=O	Nuclear receptor subfamily 4 group A member 2	thermal stability, DSF	–	100 µM	ΔTm	0.18 °C
Cc1cc(O)c(-c2ccc([C@@H](C)CN(C)C)cc2)c2c1[nH]c(=O)c1sccc12	Mitogen-activated protein kinase kinase kinase 1 (MAP3K1, Homo sapiens, UniProt Q13233)	enzyme activity, inhibitor	–	0.1 µM	inhibition	4.39%
CCCCC(=O)Nc1ccc(-c2ccc3ncn(CCC)c(=O)c3c2)cn1	CDPK1	binding, competition with immobilised ligand	–	0.5 µM	remaining binding	100%
CC(C)OC(=O)[C@H](Cc1c[nH]c2ccccc12)NC(=O)c1ccc2c(c1)OCO2	P2RY14	cAMP, antagonist	HEK293	0.1 µM	inhibition	10.7%
COc1ccc2oc(-c3ccc4nc(N)oc4c3)c/c(=N\c3ccccc3NC(=O)CCN)c2c1	TGF-beta receptor type-1 (TGFBR1, Homo sapiens, UniProt P36897)	binding	–	1 µM	remaining binding	111%
C1=C/COCc2cc(ccc2OCCN2CCCC2)Nc2nccc(n2)-c2cccc(c2)COC/1	CDPK1	binding	–	0.1 µM	remaining binding	36%
O=C(N[C@@H](Cc1c[nH]c2ccccc12)C(=O)O)c1ccco1	P2RY14	cAMP, antagonist	HEK293	0.1 µM	inhibition	73.6%
